In ChEMBL document CHEMBL2380298, “Synthesis and antimicrobial activity of novel amphiphilic aromatic amino alcohols” (2013):
Values after ≈ are worked out from the molar mass of the structure shown.

Columns and labels:
Assay type in all cases: functional
[1] = system: Candida albicans; assay: Antimicrobial activity against Candida albicans ATCC 22019 by broth dilution method
[2] = system: Staphylococcus aureus; assay: Bactericidal activity against methicillin-resistant Staphylococcus aureus clinical isolate 236 after 24 hrs; settings: isolate 236, 24 h
Method in brief: (§1)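 Bactericidal concentration: 0.1 ml from wells at the MIC dilution and the dilutions on either side was streaked onto tryptic soy agar and incubated 24 h. It was taken as the lowest drug concentration giving no growth (100% killing).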

[3] = system: Staphylococcus aureus; assay: Bactericidal activity against methicillin-resistant Staphylococcus aureus clinical isolate 264 after 24 hrs; settings: isolate 264, 24 h; method in brief: as §1
[4] = system: Staphylococcus aureus; assay: Antimicrobial activity against methicillin-resistant Staphylococcus aureus clinical isolate 236 by broth dilution method
[5] = system: Staphylococcus aureus; assay: Antimicrobial activity against methicillin-resistant Staphylococcus aureus clinical isolate 225 by broth dilution method
[6] = system: Staphylococcus epidermidis; assay: Bactericidal activity against Staphylococcus epidermidis ATCC 12228 after 24 hrs; settings: ATCC 12228, 24 h
Method in brief: (§2)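 MBC: after MIC determination, 0.1 ml from the MIC well and from two dilutions either side streaked on tryptic soy agar, incubated 24 h; MBC taken as lowest concentration giving no growth (100% kill).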

[7] = system: Staphylococcus aureus; assay: Antimicrobial activity against methicillin-resistant Staphylococcus aureus clinical isolate 178 by broth dilution method
[8] = system: Staphylococcus aureus; assay: Bactericidal activity against methicillin-resistant Staphylococcus aureus clinical isolate 260 after 24 hrs; settings: isolate 260, 24 h; method in brief: as §1
[9] = system: Staphylococcus aureus; assay: Antimicrobial activity against methicillin-resistant Staphylococcus aureus clinical isolate 207 by broth dilution method
[10] = system: Staphylococcus aureus; assay: Antimicrobial activity against methicillin-resistant Staphylococcus aureus clinical isolate 235 by broth dilution method
[11] = system: Staphylococcus aureus; assay: Antimicrobial activity against methicillin-resistant Staphylococcus aureus clinical isolate 205 by broth dilution method
[12] = system: Staphylococcus aureus; assay: Bactericidal activity against methicillin-resistant Staphylococcus aureus clinical isolate 238 after 24 hrs; settings: isolate 238, 24 h; method in brief: as §1
[13] = system: Staphylococcus aureus; assay: Antimicrobial activity against methicillin-resistant Staphylococcus aureus clinical isolate 232 by broth dilution method
[14] = system: Staphylococcus aureus; assay: Antimicrobial activity against methicillin-resistant Staphylococcus aureus clinical isolate 237 by broth dilution method
[15] = system: Nakaseomyces glabratus; assay: Antimicrobial activity against Candida glabrata ATCC 18804 by broth dilution method
[16] = system: Staphylococcus aureus; assay: Antimicrobial activity against methicillin-resistant Staphylococcus aureus clinical isolate 176 by broth dilution method
[17] = system: Staphylococcus aureus; assay: Antimicrobial activity against methicillin-resistant Staphylococcus aureus clinical isolate 255 by broth dilution method
[18] = system: Staphylococcus aureus; assay: Antimicrobial activity against methicillin-resistant Staphylococcus aureus clinical isolate 260 by broth dilution method
[19] = system: Candida parapsilosis; assay: Antimicrobial activity against Candida parapsilosis ATCC 90030 by broth dilution method; settings: Lodderomyces parapsilosis
[20] = system: Staphylococcus aureus; assay: Antimicrobial activity against methicillin-resistant Staphylococcus aureus clinical isolate 215 by broth dilution method
[21] = system: Staphylococcus aureus; assay: Bactericidal activity against methicillin-resistant Staphylococcus aureus clinical isolate 237 after 24 hrs; settings: isolate 237, 24 h; method in brief: as §1
[22] = system: Staphylococcus aureus; assay: Antimicrobial activity against methicillin-resistant Staphylococcus aureus clinical isolate 257 by broth dilution method
[23] = system: Staphylococcus aureus; assay: Bactericidal activity against methicillin-resistant Staphylococcus aureus clinical isolate 232 after 24 hrs; settings: isolate 232, 24 h; method in brief: as §1
[24] = system: Staphylococcus aureus; assay: Bactericidal activity against methicillin-resistant Staphylococcus aureus clinical isolate 231 after 24 hrs; settings: isolate 231, 24 h; method in brief: as §1
[25] = system: Staphylococcus aureus; assay: Bactericidal activity against methicillin-resistant Staphylococcus aureus clinical isolate 255 after 24 hrs; settings: isolate 255, 24 h; method in brief: as §1
[26] = system: Staphylococcus aureus; assay: Bactericidal activity against Staphylococcus aureus ATCC 29213 after 24 hrs; settings: ATCC 29213, 24 h; method in brief: as §1
[27] = system: Staphylococcus aureus; assay: Bactericidal activity against methicillin-resistant Staphylococcus aureus clinical isolate 178 after 24 hrs; settings: isolate 178, 24 h; method in brief: as §1
[28] = system: Staphylococcus aureus; assay: Antimicrobial activity against methicillin-resistant Staphylococcus aureus clinical isolate 231 by broth dilution method
[29] = system: Escherichia coli; assay: Bactericidal activity against Escherichia coli ATCC 11229 after 24 hrs; settings: ATCC 11229, 24 h; method in brief: as §2
[30] = system: Staphylococcus epidermidis; assay: Antimicrobial activity against Staphylococcus epidermidis ATCC 12228 by broth dilution method; settings: for MIC: Staphylococcus epidermidis, ATCC 12228
[31] = system: Escherichia coli; assay: Antimicrobial activity against Escherichia coli ATCC 11229 by broth dilution method; settings: for MIC: Escherichia coli, ATCC 11229
[32] = system: Pseudomonas aeruginosa; assay: Antimicrobial activity against Pseudomonas aeruginosa ATCC 27853 by broth dilution method
[33] = system: Staphylococcus aureus; assay: Antimicrobial activity against methicillin-resistant Staphylococcus aureus clinical isolate 218 by broth dilution method
[34] = system: Staphylococcus aureus; assay: Bactericidal activity against methicillin-resistant Staphylococcus aureus clinical isolate 235 after 24 hrs; settings: isolate 235, 24 h; method in brief: as §1
[35] = system: Staphylococcus aureus; assay: Bactericidal activity against methicillin-resistant Staphylococcus aureus clinical isolate 257 after 24 hrs; settings: isolate 257, 24 h; method in brief: as §1
[36] = system: Staphylococcus aureus; assay: Antimicrobial activity against Staphylococcus aureus ATCC 29213 by broth dilution method; settings: for MIC: Staphylococcus aureus, ATCC 29213
[37] = system: Staphylococcus aureus; assay: Antimicrobial activity against methicillin-resistant Staphylococcus aureus clinical isolate 264 by broth dilution method
[38] = system: Staphylococcus aureus; assay: Antimicrobial activity against methicillin-resistant Staphylococcus aureus clinical isolate 259 by broth dilution method
[39] = system: Staphylococcus aureus; assay: Bactericidal activity against methicillin-resistant Staphylococcus aureus clinical isolate 212 after 24 hrs; settings: isolate 212, 24 h; method in brief: as §1
[40] = system: Staphylococcus aureus; assay: Antimicrobial activity against methicillin-resistant Staphylococcus aureus clinical isolate 227 by broth dilution method
[41] = system: Staphylococcus aureus; assay: Antimicrobial activity against methicillin-resistant Staphylococcus aureus clinical isolate 212 by broth dilution method
[42] = system: Candida tropicalis; assay: Antimicrobial activity against Candida tropicalis ATCC 750 by broth dilution method
[43] = system: Staphylococcus aureus; assay: Antimicrobial activity against methicillin-resistant Staphylococcus aureus clinical isolate 195 by broth dilution method
[44] = system: Staphylococcus aureus; assay: Antimicrobial activity against methicillin-resistant Staphylococcus aureus clinical isolate by broth dilution method; settings: for MIC50 / MIC90: Staphylococcus aureus
[45] = system: Staphylococcus aureus; assay: Bactericidal activity against methicillin-resistant Staphylococcus aureus clinical isolate 259 after 24 hrs; settings: isolate 259, 24 h; method in brief: as §1
[46] = system: Staphylococcus aureus; assay: Antimicrobial activity against methicillin-resistant Staphylococcus aureus clinical isolate 238 by broth dilution method

CCCCCCCCCCOc1ccc(CNC(CO)(CO)CO)cc1.Cl
MIC [1]: 4 µg/mL | MBC [2]: 4 µg/mL | MBC [3]: 2 µg/mL | MIC [4]: 4 µg/mL | MIC [5]: 8 µg/mL | MBC [6]: 8 µg/mL | MIC [7]: 8 µg/mL | MBC [8]: 16 µg/mL | MIC [9]: 8 µg/mL | MIC [10]: 4 µg/mL | MIC [11]: 8 µg/mL | MBC [12]: 8 µg/mL | MIC [13]: 16 µg/mL | MIC [14]: 16 µg/mL | MIC [15]: 2 µg/mL | MIC [16]: 8 µg/mL | MIC [17]: 4 µg/mL | MIC [18]: 8 µg/mL | MIC [19]: 8 µg/mL | MIC [20]: 4 µg/mL | MBC [21]: 16 µg/mL | MIC [22]: 4 µg/mL | MBC [23]: 32 µg/mL | MBC [24]: 8 µg/mL | MBC [25]: 8 µg/mL | MBC [26]: 8 µg/mL | MBC [27]: 128 µg/mL | MIC [28]: 8 µg/mL | MBC [29]: 32 µg/mL | -logMIC [30]: 5 | MIC [30]: 4 µg/mL | -logMIC [31]: 4.1 | MIC [31]: 32 µg/mL | MIC [32]: 16 µg/mL | MIC [33]: 4 µg/mL | MBC [34]: 4 µg/mL | MBC [35]: 8 µg/mL | -logMIC [36]: 4.7 | MIC [36]: 8 µg/mL | MIC [37]: 2 µg/mL | MIC [38]: 4 µg/mL | MBC [39]: 128 µg/mL | MIC [40]: 4 µg/mL | MIC [41]: 8 µg/mL | MIC [42]: 8 µg/mL | MIC [43]: 8 µg/mL | -logMIC [44]: 4.842 | MIC50 [44]: 8 µg/mL | MIC90 [44]: 8 µg/mL | MBC [45]: 4 µg/mL | MIC [46]: 8 µg/mL

CCCCCCCCCCCCCCOc1ccc(CNC(CO)(CO)CO)cc1.Cl
MIC [1]: 16 µg/mL | MBC [2]: 8 µg/mL | MBC [3]: 64 µg/mL | MIC [4]: 8 µg/mL | MIC [5]: > 1020 µg/mL | MBC [6]: 512 µg/mL | MIC [7]: 8 µg/mL | MBC [8]: 8 µg/mL | MIC [9]: > 1020 µg/mL | MIC [10]: 4 µg/mL | MIC [11]: 16 µg/mL | MBC [12]: 4 µg/mL | MIC [13]: 8 µg/mL | MIC [14]: 4 µg/mL | MIC [15]: 8 µg/mL | MIC [16]: 16 µg/mL | MIC [17]: 8 µg/mL | MIC [18]: 2 µg/mL | MIC [19]: 8 µg/mL | MIC [20]: > 1020 µg/mL | MBC [21]: 4 µg/mL | MIC [22]: 2 µg/mL | MBC [23]: 8 µg/mL | MBC [24]: 4 µg/mL | MBC [25]: 16 µg/mL | MBC [26]: 16 µg/mL | MIC [28]: 2 µg/mL | -logMIC [30]: 5.36 | MIC [30]: 2 µg/mL | MIC [31]: > 256 µg/mL | MIC [32]: > 256 µg/mL | MIC [33]: 8 µg/mL | MBC [34]: 8 µg/mL | MBC [35]: 8 µg/mL | MIC [36]: 2 µg/mL | MIC [37]: 16 µg/mL | MIC [38]: 2 µg/mL | MIC [40]: > 1020 µg/mL | MIC [41]: > 1020 µg/mL | MIC [42]: 32 µg/mL | MIC [43]: 16 µg/mL | -logMIC [44]: 5.03 | MIC50 [44]: 8 µg/mL | MIC90 [44]: > 1020 µg/mL | MBC [45]: 2 µg/mL | MIC [46]: 4 µg/mL

CCC(C)n1ncn(-c2ccc(N3CCN(c4ccc(OCC5COC(Cn6cncn6)(c6ccc(Cl)cc6Cl)O5)cc4)CC3)cc2)c1=O (stereo not given) [ITRACONAZOLE]
MIC [15]: 256 µg/mL (≈ 363 µM) | MIC [19]: > 512 µg/mL | MIC [42]: > 512 µg/mL
